{"data": "Assay results collected from several papers", "read-out": "metabolic stability", "species": "human", "note": "Each line is one published result; the experiments were not run side by side."}
{"Compound": "Cc1ccc(F)c2cc(C(=O)N[C@@H]3CCC[C@H](N4CCN(S(C)(=O)=O)CC4)C3)[nH]c12", "test system": "hepatocytes", "conditions": "0.5 µM, 2 h", "scaled CLint [mL/min/kg]": 41}
{"Compound": "O=C(c1ccc(F)cc1)C1CCN(CCn2c(=O)[nH]c3ccccc3c2=O)CC1", "test system": "liver microsomes", "scaled CLint [mL/min/kg]": 44.8}
{"Compound": "Cc1ccc(F)c2cc(C(=O)N[C@@H]3CCC[C@H](N4CCOCC4)C3)[nH]c12", "test system": "hepatocytes", "conditions": "0.5 µM, 2 h", "scaled CLint [mL/min/kg]": 75}
{"Compound": "Nc1nc(-c2cc(F)cc(NC(=O)Nc3cc(F)cc(-c4c[nH]c(N)n4)c3)c2)c[nH]1", "test system": "liver microsomes", "conditions": "5 µM, pH 7.4", "scaled CLint [mL/min/kg]": "< 20.8"}
{"Compound": "Cc1coc([C@H]2C[C@H]3[C@@H](C)SC(N)=N[C@@]3(c3ccc(F)cc3F)CO2)n1", "test system": "liver microsomes", "scaled CLint [mL/min/kg]": "< 8"}
{"Compound": "O=C1c2ncc(COc3ccccc3)cc2CCN1c1ccc(F)cc1", "test system": "liver microsomes", "scaled CLint [mL/min/kg]": 19}
{"Compound": "Cc1ccc(F)c2cc(C(=O)N[C@@H]3CCC[C@H](c4ccncc4)C3)[nH]c12", "test system": "hepatocytes", "conditions": "0.5 µM, 2 h", "scaled CLint [mL/min/kg]": 32.3}
{"Compound": "O=C1NCCc2nc(OCc3cccc(F)c3)ccc21", "test system": "liver microsomes", "scaled CLint [mL/min/kg]": 25}
{"Compound": "Cc1coc([C@H]2C[C@H]3[C@@H](CF)SC(N)=N[C@@]3(c3ccc(F)cc3F)CO2)n1", "test system": "liver microsomes", "scaled CLint [mL/min/kg]": 27.8}
{"Compound": "CC(C)(C)n1cc2c(n1)C(O)CC1(CCN(C(=O)c3ccc4[nH]ncc4c3)CC1)O2 (centres unmarked)", "test system": "liver microsomes", "scaled CLint [mL/min/kg]": "< 8.8"}
{"Compound": "Cn1cc([C@H]2C[C@H]3[C@@H](CF)SC(N)=N[C@@]3(c3ccc(F)cc3F)CO2)cn1", "test system": "liver microsomes", "scaled CLint [mL/min/kg]": "< 8"}
{"Compound": "Nc1nc(-c2cccc(NC(=O)Nc3cccc(-c4c[nH]c(N)n4)c3)c2)c[nH]1", "test system": "liver microsomes", "conditions": "5 µM, pH 7.4", "scaled CLint [mL/min/kg]": "< 20.8"}
{"Compound": "CC(F)(F)CN1Cc2cc(C(F)(F)F)ncc2C2=CN=C(NCc3c(F)ccc4c3CCO4)N3C=NC(C1=O)C23 (centres unmarked)", "test system": "liver microsomes", "conditions": "100 µM, 30 min", "scaled CLint [mL/min/kg]": 9.9}
{"Compound": "Cc1nc2ccc(C(=O)N3CCC4(CC3)Cc3cnn(C(C)C)c3C(O)C4)cc2[nH]1 (centres unmarked)", "test system": "liver microsomes", "scaled CLint [mL/min/kg]": "< 8"}
{"Compound": "NC1=N[C@@]2(c3ccc(F)cc3F)CO[C@@H](c3ncco3)C[C@H]2CS1", "test system": "liver microsomes", "scaled CLint [mL/min/kg]": "< 8.7"}
{"Compound": "Cc1cccnc1C(=O)Nc1ccc(N2C(=O)c3cccc(Cl)c3C2=O)c(Cl)c1", "test system": "liver microsomes", "conditions": "1 µM, pH 7.4", "scaled CLint [mL/min/kg]": 16.1}
{"Compound": "CC(=O)Nc1cc(Nc2cc(NC3CC3)n3ncc(C#N)c3n2)ccc1N(C)C[C@@H]1CCCN1", "test system": "hepatocytes", "conditions": "1 µM, serum-free", "scaled CLint [mL/min/kg]": 0.8}
{"Compound": "Cc1cc([C@H]2C[C@H]3[C@@H](CF)SC(N)=N[C@@]3(c3ccc(F)cc3F)CO2)on1", "test system": "liver microsomes", "scaled CLint [mL/min/kg]": "< 8"}
{"Compound": "Nc1nc(-c2ccc(NC(=O)Nc3ccc(-c4c[nH]c(N)n4)c(F)c3)cc2F)c[nH]1", "test system": "liver microsomes", "conditions": "5 µM, pH 7.4", "scaled CLint [mL/min/kg]": "< 20.8"}
{"Compound": "O=C1c2ccc(COc3ccccc3)nc2CCN1c1ccc(F)cc1", "test system": "liver microsomes", "scaled CLint [mL/min/kg]": 18}
